These results are taken from ChEMBL document CHEMBL3272207, “Structure-activity relationship in cinnamamides. 2. Synthesis and pharmacological evaluation of some (E)- and (Z)-N-alkyl-alpha, beta-dimethylcinnamamides substituted on the phenyl group” (J Med Chem, 1977).

Series [1] has as its system Mus musculus. Briefly: Behavioral toxicity in po dosed albino Icem-CET (SPF Caw) mouse assessed as reduction in locomotor activity by Irwin's test. The series is classed as organism-based. The note with it: in vivo.
The test system of series [2] is Mus musculus. The experiment in a line: Behavioral toxicity in po dosed albino Icem-CET (SPF Caw) mouse assessed as positional passivity by Irwin's test. The series is classed as organism-based. The note with it: in vivo.
Series [3] concerns Mus musculus. The experiment in a line: Behavioral toxicity in po dosed albino Icem-CET (SPF Caw) mouse assessed as tremors by Irwin's test. The series is classed as organism-based. The note with it: in vivo.
Series [4] in a line: Toxicity in po dosed albino Icem-CET (SPF Caw) mouse assessed as mortality measured after 24 to 72 hrs. The note with it: in vivo. The series is classed as organism-based.
Series [5] relates to Mus musculus. Briefly: Behavioral toxicity in albino Icem-CET (SPF Caw) mouse assessed as positional passivity at 25 to 800 mg/kg, po by Irwin's test. The series is classed as organism-based. More on the design: dose 25-800 mg/kg, route oral. The note with it: in vivo.
The test system of series [6] is Mus musculus. Briefly: Behavioral toxicity in albino Icem-CET (SPF Caw) mouse assessed as tremors at 25 to 800 mg/kg, po by Irwin's test. The series is classed as organism-based. Set-up: dose 25-800 mg/kg, route oral. The note with it: in vivo.
In series [7] the test system is Mus musculus. The experiment in a line: Behavioral toxicity in albino Icem-CET (SPF Caw) mouse assessed as clonic type convulsion at 25 to 800 mg/kg, po by Irwin's test. The series is classed as organism-based. More on the design: dose 25-800 mg/kg, route oral. The note with it: in vivo.
Series [8] can be described thus: Behavioral toxicity in po dosed albino Icem-CET (SPF Caw) mouse measured up to 7 days by Irwin's test. The series is classed as organism-based. The note with it: in vivo.
In series [9] the test system is Mus musculus. Briefly: Anticonvulsant activity in albino Icem-CET (SPF Caw) mouse assessed as inhibition of pentylenetetrazole-induced maximal extensor seizures at 100 mg/kg, po administered 30 mins prior challenge. More on the design: dose 100 mg/kg. The series is classed as functional, organism-based. The essentials:
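Single-dose screen at 100 mg/kg by gavage in 0.5% Methocel in fasted male Icem-CET (SPF Caw) mice, 17-22 g. Dosing was 30 min before pentylenetetrazole 130 mg/kg ip, and prevention of maximal extensor seizures was scored.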

Series [10] has as its system Mus musculus. Briefly: Behavioral toxicity in po dosed albino Icem-CET (SPF Caw) mouse assessed as excitement at 25 to 100 mg/kg, po measured up to 30 mins post dose by Irwin's test. The series is classed as organism-based. More on the design: dose 25-100 mg/kg, route oral. The note with it: in vivo, 0.5 h.
In series [11] the test system is Mus musculus. Briefly: Behavioral toxicity in albino Icem-CET (SPF Caw) mouse assessed as reduction in locomotor activity at 25 to 800 mg/kg, po by Irwin's test. The series is classed as organism-based. The note with it: in vivo. More on the design: dose 25-800 mg/kg, route oral.
Series [12] deals with Mus musculus. Briefly: Toxicity in po dosed albino Icem-CET (SPF Caw) mouse assessed as clonic type convulsion by Irwin's test. The series is classed as organism-based. The note with it: in vivo. The method in brief:
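Irwin test in fasted (9 h) male Icem-CET (SPF Caw) mice, 17-22 g. Oral gavage of a 0.5% Methocel suspension at screening doses of 25-800 mg/kg. Clonic-type convulsions were scored as the minimum effective dose.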

Series [13] has as its system Mus musculus. The experiment in a line: Toxicity in po dosed albino Icem-CET (SPF Caw) mouse assessed as impairment of pinna by Irwin's test. The note with it: in vivo. The series is classed as organism-based.
In series [14] the test system is Mus musculus. Briefly: Toxicity in po dosed albino Icem-CET (SPF Caw) mouse assessed as impairment of corneal reflexes by Irwin's test. The series is classed as organism-based, Cornea. The note with it: in vivo.
In series [15] the test system is Mus musculus. The experiment in a line: Behavioral toxicity in albino Icem-CET (SPF Caw) mouse assessed as twitches at 200 to 800 mg/kg, po measured after 90 mins by Irwin's test. The series is classed as organism-based. Set-up: dose 200-800 mg/kg, route oral. The note with it: in vivo, 1.5 h.
Series [16] has as its system Mus musculus. The experiment in a line: Behavioral toxicity in albino Icem-CET (SPF Caw) mouse assessed as tremor at 200 to 800 mg/kg, po measured after 90 mins by Irwin's test. The note with it: in vivo, 1.5 h. The series is classed as organism-based. More on the design: dose 200-800 mg/kg, route oral.
For series [17], the system named is Mus musculus. The experiment in a line: Toxicity in albino Icem-CET (SPF Caw) mouse assessed as clonic type convulsion at 200 to 800 mg/kg, po measured after 90 mins by Irwin's test. The note with it: in vivo, 1.5 h. More on the design: dose 200-800 mg/kg, route oral. The series is classed as organism-based.
Series [18] has as its system Mus musculus. Briefly: Behavioral toxicity in albino Icem-CET (SPF Caw) mouse assessed as positional passivity at 25 to 800 mg/kg, po measured up to 90 mins by Irwin's test. The series is classed as organism-based. Set-up: dose 25-800 mg/kg, route oral. The note with it: in vivo, 1.5 h.
Series [19] has as its system Mus musculus. Briefly: Anticonvulsant activity in po dosed albino Icem-CET (SPF Caw) mouse assessed as inhibition of pentylenetetrazole-induced maximal extensor seizures compound administered 30 mins prior challenge. The series is classed as functional. The method in brief: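 Pentylenetetrazole antagonism in male Icem-CET (SPF Caw) mice, 17-22 g, fasted 9 h. Compound in 0.5% Methocel was given by gavage (0.2 ml/10 g) at 4-5 doses, 20 mice per dose, 30 min before pentylenetetrazole 130 mg/kg ip. Prevention of maximal extensor seizures was scored. ED50 was calculated by probit analysis, with fiducial limits at p = 0.05.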

Activity calls are given as the source filed them. No cut-off for these calls is given here.

The term ED50 denotes the midpoint of the dose-response relation. By LD50 is commonly meant the dose expected to kill half of the subjects tested. In the case of `C#CCNC(=O)/C(C)=C(\C)c1ccc(Cl)cc1`, the figures for the ED50 with Mus musculus [1], in the series on Mus musculus [2] and with Mus musculus [3] were 60 mg/kg, 400 mg/kg and 200 mg/kg, respectively. The LD50 in [4] was found to be 140 mg/kg.

Consider `C=CCNC(=O)/C(C)=C(/C)c1ccc(Br)cc1`, for which the Activity result in the series on Mus musculus [5], in the series with Mus musculus [6] and in the series on Mus musculus [7] was “Non-toxic” in each case. Moreover, the 50% effective dose (ED50) with Mus musculus [1] was found to be 400 mg/kg. This compound came in with an LD50 at 168 h in series [8] of 600 mg/kg. Also, the result in the series with Mus musculus [9] was inactive.

On to `CCC1(c2ccccc2)C(=O)N=C([O-])NC1=O.[Na+]` (centres undefined) [PHENOBARBITAL SODIUM], for which the ED50 amounted to 180 mg/kg in the series with Mus musculus [1], 180 mg/kg with Mus musculus [2] and 110 mg/kg with Mus musculus [3]. Besides, the LD50 at 168 h in series [8] was determined as 290 mg/kg. Besides, the Activity result in the series with Mus musculus [10] is “Toxic”.

On to `C/C(C(=O)NC1CC1)=C(\C)c1ccc(F)cc1`, for which the Activity entry is recorded as “Non-toxic” in the series with Mus musculus [11], “Non-toxic” in the series on Mus musculus [5], “Toxic” in the series on Mus musculus [13] and “Toxic” in the series on Mus musculus [14]. Besides, the MED with Mus musculus [12] worked out at 800 mg/kg. The ED50 in the series with Mus musculus [3] was 600 mg/kg. The same compound displayed a median lethal dose (LD50) at 168 h in series [8] of 450 mg/kg. Also, in the series on Mus musculus [9], the result was inactive.

For `O=C1NC(=O)C(c2ccccc2)(c2ccccc2)N1` [PHENYTOIN], the Activity result in the series with Mus musculus [15], in the series with Mus musculus [16], in the series on Mus musculus [17] and in the series with Mus musculus [18] was “Non-toxic” each time. Besides, the ED50 in the series on Mus musculus [1] is 150 mg/kg; in the series with Mus musculus [3], 250 mg/kg.

For `C/C(C(=O)NC1CC1)=C(/C)c1ccc(Br)cc1`, the 50% effective dose (ED50) was determined as 100 mg/kg in the series with Mus musculus [1], 600 mg/kg with Mus musculus [2], 130 mg/kg in the series on Mus musculus [3] and 8.2 mg/kg with Mus musculus [19]. Also, the LD50 in series [4] worked out at 200 mg/kg.
